Source: ChEMBL document CHEMBL5696442, “Discovery of type II inhibitors of TGFβ-activated kinase 1 (TAK1) and mitogen-activated protein kinase kinase kinase kinase 2 (MAP4K2)” (J Med Chem, 2015)

Assays:
[1] = target: T1, Mitogen-activated protein kinase 12 (Homo sapiens) (UniProt P53778); experiment: Inhibition of p38 gamma Lys2 labeling site in human A-375 cells at 0.5 uM by KiNativ Profiling analysis relative to control; assay type: cell-based
T1 sequence (whole entry): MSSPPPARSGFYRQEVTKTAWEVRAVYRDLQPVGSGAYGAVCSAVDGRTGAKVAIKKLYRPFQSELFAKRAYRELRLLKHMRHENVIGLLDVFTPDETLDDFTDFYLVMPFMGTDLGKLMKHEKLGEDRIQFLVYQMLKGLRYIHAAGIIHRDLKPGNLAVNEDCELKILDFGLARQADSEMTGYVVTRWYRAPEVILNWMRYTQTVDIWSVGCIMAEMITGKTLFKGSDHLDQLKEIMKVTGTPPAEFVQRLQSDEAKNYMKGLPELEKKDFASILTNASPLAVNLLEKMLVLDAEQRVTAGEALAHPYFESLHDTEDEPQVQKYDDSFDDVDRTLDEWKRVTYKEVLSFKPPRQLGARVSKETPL

[2] = target: Cyclin-dependent kinase 16 (Homo sapiens) (UniProt Q00536); experiment: Inhibition of PCTAIRE1 Lys1 labeling site in human A-375 cells at 0.5 uM by KiNativ Profiling analysis relative to control; assay type: cell-based
[3] = target: Serine/threonine-protein kinase 25 (Homo sapiens) (UniProt O00506); experiment: Inhibition of YSK1 ACT labeling site in human A-375 cells at 5 uM by KiNativ Profiling analysis relative to control; assay type: cell-based
[4] = AUC last in Swiss albino mouse at 1 mg/kg, iv measured upto 24 hrs by LC/MS/MS analysis; assay type: ADME, organism-based; settings: in vivo
How it was run: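 Male Swiss albino mice. […] Blood was taken into K2EDTA from three mice per time point, from 0 to 24 h. Plasma was precipitated with acetonitrile and analysed by LC/MS/MS (LLOQ 1.138 ng/mL).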

[5] = target: Serine/threonine-protein kinase WNK3 (Homo sapiens) (UniProt Q9BYP7); experiment: Inhibition of Wnk3 Lys2 labeling site in human A-375 cells at 5 uM by KiNativ Profiling analysis relative to control; assay type: cell-based
[6] = target: Tyrosine-protein kinase Lyn (Homo sapiens, UniProt P07948); experiment: Inhibition of LYN Lys1 labeling site in human A-375 cells at 0.5 uM by KiNativ Profiling analysis relative to control; assay type: cell-based
[7] = target: T2, Serine/threonine-protein kinase NLK (Homo sapiens) (UniProt Q9UBE8); experiment: Inhibition of NLK Lys2 labeling site in human A-375 cells at 5 uM by KiNativ Profiling analysis relative to control; assay type: cell-based
T2 sequence (whole entry): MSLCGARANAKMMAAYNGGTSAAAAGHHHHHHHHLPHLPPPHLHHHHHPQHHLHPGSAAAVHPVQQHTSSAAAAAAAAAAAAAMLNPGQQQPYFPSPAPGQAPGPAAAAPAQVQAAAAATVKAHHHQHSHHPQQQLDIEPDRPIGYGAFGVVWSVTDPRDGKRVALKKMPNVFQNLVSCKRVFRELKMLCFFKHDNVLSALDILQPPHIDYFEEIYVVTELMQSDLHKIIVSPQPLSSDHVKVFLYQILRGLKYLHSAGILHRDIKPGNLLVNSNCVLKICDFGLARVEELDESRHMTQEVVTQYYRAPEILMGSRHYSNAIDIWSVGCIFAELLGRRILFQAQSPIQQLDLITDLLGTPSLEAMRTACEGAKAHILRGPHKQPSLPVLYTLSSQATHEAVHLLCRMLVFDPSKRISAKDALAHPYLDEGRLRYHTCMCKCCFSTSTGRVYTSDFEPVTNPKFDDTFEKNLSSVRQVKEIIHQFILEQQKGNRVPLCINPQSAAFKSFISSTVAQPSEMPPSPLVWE

[8] = target: Serine/threonine-protein kinase WNK3 (Homo sapiens) (UniProt Q9BYP7); experiment: Inhibition of Wnk3 Lys2 labeling site in human A-375 cells at 0.05 uM by KiNativ Profiling analysis relative to control; assay type: cell-based
[9] = target: Tyrosine-protein kinase Fer (Homo sapiens, UniProt P16591); experiment: Inhibition of FER Lys1 labeling site in human A-375 cells at 0.5 uM by KiNativ Profiling analysis relative to control; assay type: cell-based
[10] = target: Serine/threonine-protein kinase/endoribonuclease IRE1 (Homo sapiens) (UniProt O75460); experiment: Inhibition of IRE1 Lys2 labeling site in human A-375 cells at 0.5 uM by KiNativ Profiling analysis relative to control; assay type: cell-based
[11] = target: Mitogen-activated protein kinase 8 (Homo sapiens, UniProt P45983); experiment: Inhibition of JNK1 Lys2 labeling site in human A-375 cells at 0.05 uM by KiNativ Profiling analysis relative to control; assay type: cell-based
[12] = target: Serine/threonine-protein kinase WNK4 (Homo sapiens) (UniProt Q96J92); experiment: Inhibition of Wnk4 ACT labeling site in human A-375 cells at 5 uM by KiNativ Profiling analysis relative to control; assay type: cell-based
[13] = target: Epidermal growth factor receptor (Homo sapiens) (UniProt P00533); experiment: Inhibition of EGFR ACT labeling site harbouring LLGAEEKEYHAEGGKVPIK in human A-375 cells at 0.05 uM by KiNativ Profiling analysis relative to control; assay type: cell-based
[14] = target: p38 delta/gamma (Homo sapiens) (UniProt O15264+P53778); experiment: Inhibition of p38delta/gamma Lys2 labeling site in human A-375 cells at 0.5 uM by KiNativ Profiling analysis relative to control; assay type: cell-based
[15] = target: Cyclin-dependent kinase 11B (Homo sapiens) (UniProt P21127); experiment: Inhibition of CDK11 Lys2 labeling site in human A-375 cells at 0.05 uM by KiNativ Profiling analysis relative to control; assay type: cell-based
[16] = target: T3, Dual specificity mitogen-activated protein kinase kinase 5 (Homo sapiens) (UniProt Q13163); experiment: Inhibition of MAP2K5 Lys2 labeling site in human A-375 cells at 0.5 uM by KiNativ Profiling analysis relative to control; assay type: cell-based
T3 sequence (whole entry): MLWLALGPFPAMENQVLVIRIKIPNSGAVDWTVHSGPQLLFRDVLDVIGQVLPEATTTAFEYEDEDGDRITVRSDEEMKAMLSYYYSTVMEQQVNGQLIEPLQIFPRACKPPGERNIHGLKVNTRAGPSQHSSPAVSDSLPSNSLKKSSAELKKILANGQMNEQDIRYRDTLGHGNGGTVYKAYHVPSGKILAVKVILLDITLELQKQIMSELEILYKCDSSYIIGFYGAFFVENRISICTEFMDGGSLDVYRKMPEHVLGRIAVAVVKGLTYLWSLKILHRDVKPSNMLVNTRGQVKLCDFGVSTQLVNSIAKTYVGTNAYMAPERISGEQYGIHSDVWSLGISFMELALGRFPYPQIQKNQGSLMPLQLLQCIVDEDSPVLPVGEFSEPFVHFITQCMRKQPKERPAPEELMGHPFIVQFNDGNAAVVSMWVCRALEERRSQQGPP

Sequence of Serine/threonine-protein kinase WNK3 (Homo sapiens) (Q9BYP7 whole entry): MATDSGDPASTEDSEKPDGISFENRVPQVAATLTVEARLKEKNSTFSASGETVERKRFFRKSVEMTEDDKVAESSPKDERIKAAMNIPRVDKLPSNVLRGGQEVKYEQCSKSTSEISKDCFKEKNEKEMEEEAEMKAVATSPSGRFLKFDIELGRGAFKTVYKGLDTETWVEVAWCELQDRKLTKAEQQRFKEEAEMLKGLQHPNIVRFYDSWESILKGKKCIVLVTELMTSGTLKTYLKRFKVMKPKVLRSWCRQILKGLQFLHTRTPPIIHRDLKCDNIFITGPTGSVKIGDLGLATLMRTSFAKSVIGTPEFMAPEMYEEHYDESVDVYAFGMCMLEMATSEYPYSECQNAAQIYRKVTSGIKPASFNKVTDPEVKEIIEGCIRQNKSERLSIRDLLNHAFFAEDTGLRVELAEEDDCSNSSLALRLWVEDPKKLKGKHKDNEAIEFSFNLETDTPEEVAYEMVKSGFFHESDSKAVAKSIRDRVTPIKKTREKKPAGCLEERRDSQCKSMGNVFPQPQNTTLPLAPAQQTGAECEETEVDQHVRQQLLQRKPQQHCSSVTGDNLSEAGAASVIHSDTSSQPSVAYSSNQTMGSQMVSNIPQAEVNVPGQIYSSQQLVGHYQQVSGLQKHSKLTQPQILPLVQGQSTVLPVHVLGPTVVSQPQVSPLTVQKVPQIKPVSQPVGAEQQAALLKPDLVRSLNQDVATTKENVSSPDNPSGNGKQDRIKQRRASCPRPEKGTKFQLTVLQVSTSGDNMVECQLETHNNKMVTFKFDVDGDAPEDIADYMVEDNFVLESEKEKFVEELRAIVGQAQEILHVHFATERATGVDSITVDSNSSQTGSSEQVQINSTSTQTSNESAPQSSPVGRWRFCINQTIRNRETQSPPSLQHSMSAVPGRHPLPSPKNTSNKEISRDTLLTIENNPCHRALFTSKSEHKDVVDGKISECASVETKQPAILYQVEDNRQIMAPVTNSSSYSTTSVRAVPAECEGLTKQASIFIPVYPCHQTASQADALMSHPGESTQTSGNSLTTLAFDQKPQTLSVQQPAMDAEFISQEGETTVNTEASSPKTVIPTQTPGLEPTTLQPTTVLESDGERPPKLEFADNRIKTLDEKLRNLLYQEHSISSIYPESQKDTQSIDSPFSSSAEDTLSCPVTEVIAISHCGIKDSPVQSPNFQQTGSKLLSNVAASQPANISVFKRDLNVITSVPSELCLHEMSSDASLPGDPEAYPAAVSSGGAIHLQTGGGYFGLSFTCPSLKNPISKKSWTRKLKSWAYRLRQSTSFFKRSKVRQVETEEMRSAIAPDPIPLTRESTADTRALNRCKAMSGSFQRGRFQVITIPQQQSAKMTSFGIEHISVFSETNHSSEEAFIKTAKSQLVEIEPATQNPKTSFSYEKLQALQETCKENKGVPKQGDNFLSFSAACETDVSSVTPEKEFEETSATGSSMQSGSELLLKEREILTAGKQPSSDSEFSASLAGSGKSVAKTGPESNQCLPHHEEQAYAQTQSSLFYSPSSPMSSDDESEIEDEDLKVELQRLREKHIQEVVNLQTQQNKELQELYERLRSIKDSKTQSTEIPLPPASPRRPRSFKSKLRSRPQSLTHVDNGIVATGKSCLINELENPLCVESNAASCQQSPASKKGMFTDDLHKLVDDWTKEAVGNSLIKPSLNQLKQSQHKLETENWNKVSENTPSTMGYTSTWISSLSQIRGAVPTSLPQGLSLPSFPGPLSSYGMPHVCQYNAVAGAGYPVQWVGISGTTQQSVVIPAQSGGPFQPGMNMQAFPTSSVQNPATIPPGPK
Sequence of Cyclin-dependent kinase 11B (Homo sapiens) (P21127 whole entry): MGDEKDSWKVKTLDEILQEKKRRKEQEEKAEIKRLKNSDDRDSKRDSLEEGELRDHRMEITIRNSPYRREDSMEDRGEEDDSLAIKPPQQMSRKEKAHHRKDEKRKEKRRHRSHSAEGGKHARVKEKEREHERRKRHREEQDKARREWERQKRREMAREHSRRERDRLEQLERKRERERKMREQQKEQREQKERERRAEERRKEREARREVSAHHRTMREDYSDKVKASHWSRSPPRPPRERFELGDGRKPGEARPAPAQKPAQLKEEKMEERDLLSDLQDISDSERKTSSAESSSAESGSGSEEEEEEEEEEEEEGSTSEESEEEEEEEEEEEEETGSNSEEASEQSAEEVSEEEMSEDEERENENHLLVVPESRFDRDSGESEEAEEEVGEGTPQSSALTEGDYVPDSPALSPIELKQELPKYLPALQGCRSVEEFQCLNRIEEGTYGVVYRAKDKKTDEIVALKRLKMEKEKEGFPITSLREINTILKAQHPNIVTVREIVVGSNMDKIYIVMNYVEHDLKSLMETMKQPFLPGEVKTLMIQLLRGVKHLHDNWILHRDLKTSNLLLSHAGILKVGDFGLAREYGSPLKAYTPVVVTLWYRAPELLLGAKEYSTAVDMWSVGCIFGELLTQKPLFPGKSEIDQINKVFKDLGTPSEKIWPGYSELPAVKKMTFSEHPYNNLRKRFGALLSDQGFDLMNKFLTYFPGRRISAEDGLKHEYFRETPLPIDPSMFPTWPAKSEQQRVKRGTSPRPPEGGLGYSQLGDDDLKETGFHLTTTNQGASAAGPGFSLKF
Sequence of Mitogen-activated protein kinase 8 (P45983 whole entry): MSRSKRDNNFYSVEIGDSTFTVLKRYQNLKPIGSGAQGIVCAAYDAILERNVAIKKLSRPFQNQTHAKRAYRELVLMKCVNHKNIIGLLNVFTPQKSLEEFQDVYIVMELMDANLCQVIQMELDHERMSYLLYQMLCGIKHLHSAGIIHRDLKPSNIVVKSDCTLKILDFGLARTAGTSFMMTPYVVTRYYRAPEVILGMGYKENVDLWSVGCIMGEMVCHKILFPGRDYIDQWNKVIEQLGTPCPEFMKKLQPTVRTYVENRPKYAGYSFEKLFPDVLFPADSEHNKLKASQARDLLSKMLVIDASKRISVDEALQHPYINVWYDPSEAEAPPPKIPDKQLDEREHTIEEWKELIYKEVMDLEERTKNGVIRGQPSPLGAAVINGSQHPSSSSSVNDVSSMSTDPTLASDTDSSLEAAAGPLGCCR
Sequence of Serine/threonine-protein kinase/endoribonuclease IRE1 (Homo sapiens) (O75460 19-977 limits assumed): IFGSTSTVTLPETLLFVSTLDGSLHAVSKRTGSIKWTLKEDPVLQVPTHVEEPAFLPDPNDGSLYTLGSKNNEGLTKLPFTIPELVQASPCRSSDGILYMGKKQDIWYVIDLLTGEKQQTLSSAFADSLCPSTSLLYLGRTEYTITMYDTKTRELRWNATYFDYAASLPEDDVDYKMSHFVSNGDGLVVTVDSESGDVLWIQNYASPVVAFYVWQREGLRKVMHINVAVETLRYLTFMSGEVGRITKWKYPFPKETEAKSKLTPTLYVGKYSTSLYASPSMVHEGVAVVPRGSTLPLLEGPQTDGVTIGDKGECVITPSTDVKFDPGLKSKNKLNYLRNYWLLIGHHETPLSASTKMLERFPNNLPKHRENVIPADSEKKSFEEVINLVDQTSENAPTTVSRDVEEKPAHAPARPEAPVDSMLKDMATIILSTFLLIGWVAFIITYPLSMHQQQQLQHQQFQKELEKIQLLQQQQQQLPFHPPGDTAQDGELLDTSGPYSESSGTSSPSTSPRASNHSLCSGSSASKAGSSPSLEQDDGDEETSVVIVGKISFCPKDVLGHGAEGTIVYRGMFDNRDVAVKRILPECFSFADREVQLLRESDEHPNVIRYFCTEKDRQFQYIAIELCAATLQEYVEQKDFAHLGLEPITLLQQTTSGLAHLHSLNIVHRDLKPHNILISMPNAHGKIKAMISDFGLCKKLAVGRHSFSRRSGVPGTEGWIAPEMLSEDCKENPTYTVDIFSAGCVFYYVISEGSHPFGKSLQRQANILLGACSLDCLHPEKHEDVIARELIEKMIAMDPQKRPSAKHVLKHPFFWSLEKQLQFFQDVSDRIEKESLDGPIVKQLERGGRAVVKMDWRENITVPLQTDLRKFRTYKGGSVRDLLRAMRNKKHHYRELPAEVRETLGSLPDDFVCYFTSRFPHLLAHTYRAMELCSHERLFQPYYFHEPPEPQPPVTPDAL
Sequence of Cyclin-dependent kinase 16 (Homo sapiens) (Q00536 whole entry): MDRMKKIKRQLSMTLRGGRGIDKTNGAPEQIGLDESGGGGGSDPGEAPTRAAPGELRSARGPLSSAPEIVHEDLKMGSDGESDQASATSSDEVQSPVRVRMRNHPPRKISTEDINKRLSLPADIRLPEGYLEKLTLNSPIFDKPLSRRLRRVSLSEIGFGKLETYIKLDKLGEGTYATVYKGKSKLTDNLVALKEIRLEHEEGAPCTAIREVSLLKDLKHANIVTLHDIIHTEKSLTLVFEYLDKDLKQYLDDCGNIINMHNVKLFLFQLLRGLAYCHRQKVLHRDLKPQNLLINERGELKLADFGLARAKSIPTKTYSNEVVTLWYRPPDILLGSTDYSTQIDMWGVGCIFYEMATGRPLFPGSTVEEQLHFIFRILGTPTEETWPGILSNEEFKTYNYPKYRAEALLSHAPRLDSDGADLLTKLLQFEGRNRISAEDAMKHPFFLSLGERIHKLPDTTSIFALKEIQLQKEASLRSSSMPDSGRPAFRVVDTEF
Sequence of Serine/threonine-protein kinase 25 (Homo sapiens) (O00506 whole entry, looked up): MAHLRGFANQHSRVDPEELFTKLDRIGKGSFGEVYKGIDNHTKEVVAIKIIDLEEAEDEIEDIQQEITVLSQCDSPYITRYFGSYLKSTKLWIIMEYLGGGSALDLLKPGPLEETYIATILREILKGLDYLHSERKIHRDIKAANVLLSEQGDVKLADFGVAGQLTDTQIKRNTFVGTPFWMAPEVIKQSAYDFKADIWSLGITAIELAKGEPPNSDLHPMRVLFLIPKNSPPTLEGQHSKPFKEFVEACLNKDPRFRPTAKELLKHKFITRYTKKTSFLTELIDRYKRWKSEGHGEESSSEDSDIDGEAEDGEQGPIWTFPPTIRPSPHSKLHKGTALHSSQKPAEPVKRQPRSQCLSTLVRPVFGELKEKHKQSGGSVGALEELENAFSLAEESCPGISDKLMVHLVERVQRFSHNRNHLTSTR

CCN1CCN(Cc2ccc(NC(=O)c3ccc(C)c(Oc4ccnc5[nH]ccc45)c3)cc2C(F)(F)F)CC1
inhibition [1]: 86.2%
inhibition [2]: 47.7%
inhibition [3]: 35.1%
AUClast [4]: 195 ng·h/mL
inhibition [5]: -5.5%
inhibition [6]: 90.5%
inhibition [7]: 18.9%
inhibition [8]: -3.5%
inhibition [9]: 87%
inhibition [10]: 4.5%
inhibition [11]: 50.3%
inhibition [12]: 14.4%
inhibition [13]: 17.5%
inhibition [14]: 86.2%
inhibition [15]: 32.1%
inhibition [16]: 16.2%

CCN1CCN(Cc2ccc(NC(=O)c3ccc(C)c(/C=C/c4cnc5[nH]ccc5c4OC)c3)cc2C(F)(F)F)CC1
inhibition [1]: 25.2%
inhibition [2]: 30.2%
inhibition [3]: 13.7%
AUClast [4]: 403 ng·h/mL
inhibition [5]: 14.3%
inhibition [6]: > 95%
inhibition [7]: 66.6%
inhibition [8]: 7.1%
inhibition [9]: 30%
inhibition [10]: -9.6%
inhibition [11]: 23.9%
inhibition [12]: -4.5%
inhibition [13]: -6.7%
inhibition [14]: 25.2%
inhibition [15]: -9.4%
inhibition [16]: 26.1%
